The subject of data set [1] is NCI-H460. The data set can be described thus: Cytotoxicity against human H460 cells after 72 hrs by alamar blue assay. The format is functional, cell-based. An outline of the steps: (§1)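 Cells seeded at 4 × 10³ per well and grown 24 h. Compounds dissolved in DMSO and diluted in medium to final concentrations, then incubated 72 h at 37 °C, 5% CO₂. Viable cells read by AlamarBlue; IC₅₀ taken as the concentration giving 50% growth inhibition.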
(The colour change of resazurin is a common sign of viable cells or microbes.)

Data set [2] can be described thus: Cytotoxicity against mouse bone marrow cell by CFU-GM assay. The format is cell-based. The gist of the method:
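CFU-GM colony assay on normal human bone marrow (thawed) or mouse femoral marrow (freshly extracted). Human colonies scored after 16-18 days. IC₅₀ taken from triplicate assays.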

The nature of data set [3]: Resistance ratio of IC50 for human H69AR cells overexpressing MRP1 after 72 hrs s to IC50 for human H69 cells after 72 hrs.
Data set [4] has as its system HT-29. Nature of the data set: Cytotoxicity against human HT-29 cells after 72 hrs by alamar blue assay. The class given is functional, cell-based. The note with it: HT-29, 72 h. The gist of the method: as §1
Data set [5] in a line: Half life in CD-1 mouse brain at 50 mg/kg, ip by LC/MS/MS analysis. The class given is ADME, organism-based. The arrangement: dose 50 mg/kg, route intraperitoneal. The gist of the method:
(§2)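 CD-1 mice (~25 g) given 50 mg/kg ip in 5% DMSO/5% Tween 80 in water; three mice per time point, sampled up to 480 min. Blood taken by cardiac puncture into EDTA, then whole brain excised and homogenized in water. Proteins precipitated with ice-cold acetonitrile containing propranolol internal standard; supernatant analysed by HPLC/MS/MS.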

For data set [6], the system named is DU-145. The data set can be described thus: Cytotoxicity against human DU145 cells after 72 hrs by alamar blue assay. The class given is functional, cell-based. The note with it: DU-145, 72 h. The gist of the method:
as §1

The nature of data set [7]: Resistance ratio of IC50 for human MES-SA/Dx5 cells overexpressing MDR1 after 72 hrs to IC50 for human MESSA cells after 72 hrs. The class given is functional. The gist of the method:
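Cytotoxicity compared in MDR1-overexpressing lines and their parental wild-type lines. 72 h exposure at 37 °C, viability by AlamarBlue, IC₅₀ at 50% growth inhibition. Resistance ratio = IC₅₀ in overexpressing line / IC₅₀ in parental line.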

Data set [8] in a line: Ratio of drug level in brain to plasma in CD-1 mouse at 50 mg/kg, ip. The format is ADME, organism-based. Also noted: dose 50 mg/kg, route intraperitoneal. The gist of the method: as §2
Data set [9] can be described thus: AUC in CD-1 mouse brain at 50 mg/kg, ip by LC/MS/MS analysis. The format is ADME, organism-based. Also noted: dose 50 mg/kg, route intraperitoneal. An outline of the steps:
as §2

Data set [10] in a line: AUC in CD-1 mouse plasma at 50 mg/kg, ip by LC/MS/MS analysis. The format is ADME, organism-based. Also noted: dose 50 mg/kg, route intraperitoneal. An outline of the steps: as §2
Data set [11] relates to SK-MEL-2. The data set can be described thus: Cytotoxicity against human SK-MEL-2 cells after 72 hrs by alamar blue assay. The format is functional, cell-based. The note with it: SK-MEL-2, 72 h. An outline of the steps:
as §1

The subject of data set [12] is NCI-H69. Nature of the data set: Cytotoxicity against human H69 cells after 72 hrs by alamar blue assay. The format is functional, cell-based. The note with it: NCI-H69, 72 h. The gist of the method: as §1
Data set [13] in a line: Ratio of IC50 for mouse bone marrow cell to IC50 for human bone marrow cell. The format is cell-based. To be noted: bone marrow cells. The gist of the method:
(§3)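 CFU-GM colony assay in triplicate at 2 × 10⁴ cells per culture, using thawed normal human bone marrow or fresh mouse femoral marrow. Colonies were scored after 16-18 days. The IC50 or IC90 from each species gave the mouse/human ratio.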

Data set [14] has as its system NCI-H460. Nature of the data set: Antitumor activity against human H460 cells xenografted in nu/nu mouse assessed as tumor growth inhibition at 30 mg/kg, po QD for 5 days followed by 2days without treatment for 2 weeks. The class given is functional. The arrangement: scale not given: the % may be the effect or the level left. The gist of the method:
(§4)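 Female nude (nu/nu) mice (males for prostate model) implanted sc in the flank with tumor cells (1 × 10⁶ for H460). Dosing began at 100-150 mm³, 10 mice/group. Oral gavage in 5% DMSO/5% Tween 80/1% CMC in water, 5 days on/2 off per cycle, 2 or 4 cycles. Volume = length×width²/2, measured twice weekly. TGI = (1 − ΔT/ΔC)×100; TGD = extra days to reach 500 mm³ versus control.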

Data set [15] concerns H69AR. Nature of the data set: Cytotoxicity against human H69AR cells overexpressing MRP1 after 72 hrs by alamar blue assay.
A short description of data set [16]: Tmax in CD-1 mouse plasma at 50 mg/kg, ip by LC/MS/MS analysis. The class given is ADME, organism-based. Also noted: dose 50 mg/kg, route intraperitoneal. The gist of the method: as §2
Data set [17] relates to Mus musculus. Nature of the data set: Toxicity in nu/nu mouse assessed as body weight loss at 30 mg/kg, po QD for 5 days followed by 2 days without treatment for 2 weeks. The format is organism-based. The arrangement: dose 30 mg/kg, route oral. To be noted: in vivo. An outline of the steps:
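Female nude (nu/nu) mice (males for prostate model) bearing sc xenografts, dosing started at 100-150 mm³, 10/group. Oral gavage in 5% DMSO/5% Tween 80/1% CMC in water, QD 5 days on/2 off per cycle, 2 or 4 cycles. Body weight recorded twice weekly; maximum loss reported.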

Data set [18] relates to NCI-H460. Nature of the data set: Cytotoxicity against human H460 cells after 72 hrs by alamar blue assay in presence of 40 mg/ml HSA. The note with it: NCI-H460, 72 h. The class given is functional, cell-based. An outline of the steps: (§5)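 H460 cells seeded at 4 × 10³ per well and grown 24 h. Compounds then cocultured with cells for 72 h at 37 °C, with or without 40 mg/mL human serum albumin. Viability read by AlamarBlue; IC₅₀ = 50% growth inhibition. Ratio compares the IC₅₀ with HSA to the IC₅₀ without.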

The nature of data set [19]: Cytotoxicity against human bone marrow cell by CFU-GM assay. The format is cell-based.
A short description of data set [20]: Cytotoxicity against human MESSA cells after 72 hrs by alamar blue assay. The note with it: MES-SA. The class given is functional, cell-based. An outline of the steps: as §1
The test system of data set [21] is NCI-H460. The data set can be described thus: Ratio IC50 for human H460 cells after 72 hrs in presence of 40 mg/ml HSA to IC50 for human H460 cells after 72 hrs. The class given is functional. An outline of the steps: as §5
The subject of data set [22] is LNCaP. Nature of the data set: Cytotoxicity against human LNCAP cells after 72 hrs by alamar blue assay. The class given is functional, cell-based. An outline of the steps: as §1
A short description of data set [23]: Cmax in CD-1 mouse plasma at 50 mg/kg, ip by LC/MS/MS analysis. The format is ADME, organism-based. The arrangement: dose 50 mg/kg, route intraperitoneal. An outline of the steps: as §2
Data set [24] can be described thus: Tmax in CD-1 mouse brain at 50 mg/kg, ip by LC/MS/MS analysis. The format is ADME, organism-based. The arrangement: dose 50 mg/kg, route intraperitoneal. An outline of the steps: as §2
The nature of data set [25]: Ratio of IC90 for mouse bone marrow cell to IC90 for human bone marrow cell. The format is ADME, cell-based. To be noted: bone marrow cells. The gist of the method:
as §3

Data set [26] relates to IGROV-1. The data set can be described thus: Cytotoxicity against human IGROV1 cells after 72 hrs by alamar blue assay. The format is functional, cell-based. The note with it: IGROV-1, 72 h. An outline of the steps: as §1
Data set [27] has as its system A-375. Nature of the data set: Cytotoxicity against human A375 cells after 72 hrs by alamar blue assay. To be noted: A-375, 72 h. The format is functional, cell-based. The gist of the method: as §1
A short description of data set [28]: Cmax in CD-1 mouse brain at 50 mg/kg, ip by LC/MS/MS analysis. The format is ADME, organism-based. The arrangement: dose 50 mg/kg, route intraperitoneal. An outline of the steps:
as §2

The nature of data set [29]: Cytotoxicity against human MES-SA/Dx5 cells overexpressing MDR1 after 72 hrs by alamar blue assay. The class given is functional, cell-based. To be noted: MES-SA/Dx5, 72 h. The gist of the method: as §1
Data set [30] has as its system PC-3. The data set can be described thus: Cytotoxicity against human PC3 cells after 72 hrs by alamar blue assay. The format is functional, cell-based. To be noted: PC-3, 72 h. The gist of the method: as §1
In data set [31] the test system is NCI-H460. The data set can be described thus: Antitumor activity against human H460 cells xenografted in nu/nu mouse assessed as tumor growth delay at 30 mg/kg, po QD for 5 days followed by 2days without treatment for 2 weeks. The format is functional. The gist of the method:
as §4

Data set [32] in a line: Half life in CD-1 mouse plasma at 50 mg/kg, ip by LC/MS/MS analysis. The class given is ADME, organism-based. The arrangement: dose 50 mg/kg, route intraperitoneal. An outline of the steps:
as §2

Data set [33] has as its system Malme-3M. The data set can be described thus: Cytotoxicity against human MALME-3M cells after 72 hrs by alamar blue assay. The format is functional, cell-based. The gist of the method:
as §1

`CC[C@@]1(O)C(=O)OCc2c1c([N+](=O)[O-])c1n(c2=O)Cc2cc3ccccc3nc2-1`: in data set [1] (Homo sapiens, NCI-H460, 72 h), the IC50 was 3 µM.
With `CC[C@@]1(O)C(=O)OCc2c1c(N)c1n(c2=O)Cc2cc3ccccc3nc2-1`, the IC50 in data set [2] was found to be 0.01 µM; in data set [4], 0.23 µM; in data set [6], 0.78 µM; in data set [11], 0.17 µM; in [12] it was 0.091 µM; in data set [15] it was 0.091 µM. Moreover, the IC50 was determined as 0.12 µM in data set [18]; 0.71 µM in data set [19] (Homo sapiens, Bone marrow cell); 0.058 µM in data set [20]; 0.018 µM in [1] (Homo sapiens, NCI-H460, 72 h); 0.023 µM in data set [1] (nci-h460); 0.11 µM in [22]. Besides, the IC50 in [26] is 0.12 µM; in data set [27] it was 0.022 µM; in data set [29] it was 0.06 µM; in data set [30] it was 0.043 µM; in data set [33], 0.78 µM. For the same compound, the Ratio in data set [3] came to 1; in [7], 1; in data set [21] it was 5. The half-life in data set [5] was 3.5 h; in data set [32] it was 4.17 h. Moreover, in data set [8], the Kp came out at 101. Besides, the AUC was 1.67 µg·h/mL in data set [9] and 1.5 µg·h/mL in [10]. Besides, the selectivity ratio in data set [13] stood at 6; in data set [25], 4. For the same compound, the results for the Activity in data set [14] and in [17] were 79% and 4%, respectively. Moreover, the Tmax in [16] and in data set [24] was 0.5 h in each case. It took 4.8 µM to reach the 90% level in data set [19] (human, bone marrow cells) (IC90). For the same compound, the Cmax in data set [23] and in data set [28] was 0.6 µg/mL each time. Also, the Time in [31] was 15 days.
In data set [1] (Homo sapiens, NCI-H460, 72 h), `CCc1c2c(nc3ccccc13)-c1c([N+](=O)[O-])c3c(c(=O)n1C2)COC(=O)[C@]3(O)CC` registered an IC50 of 4.6 µM.
`CC[C@@]1(O)C(=O)Nc2c1c(CO)c(=O)n1c2-c2nc3ccccc3cc2C1` had an IC50 in data set [1] (Homo sapiens, NCI-H460, 72 h) of 7.7 µM.

As a reminder, the IC50 is the concentration needed to halve the response being measured. What is called half-life is how long it takes for the measured level to halve. The term Kp denotes the ratio of the level in a tissue or fluid to that in plasma or blood. Broadly, the AUC is concentration integrated over time. The term Tmax denotes the time from dosing to the highest level. One may read the IC90 as the concentration at which the effect reaches the 90% level. Usually Cmax stands for the highest concentration seen after dosing.

These data come from ChEMBL document CHEMBL1687926, “14-Aminocamptothecins: their synthesis, preclinical activity, and potential use for cancer treatment” (J Med Chem, 2011).
